{
  "source": "ChEMBL document CHEMBL6182837",
  "about": "“Discovery and biological evaluation of nitrofuranyl-pyrazolopyrimidine hybrid conjugates as potent antimicrobial agents targeting Staphylococcus aureus and methicillin-resistant S. aureus” (RSC Med Chem, 2025)",
  "key": {"[1]": {"experiment": "AUC (0 to t) in male Balb/c mouse at 1 mg/kg, iv by LC-MS/MS analysis", "format": "ADME, organism-based", "settings": "in vivo", "how_it_was_run": "(§1)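 Balb/c mice dosed 1 mg kg−1 intravenously or 30 mg kg−1 orally (2.5 mg kg−1 oral also given); plasma PK parameters derived.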"}, "[2]": {"experiment": "Clearance in male Balb/c mouse at 30 mg/kg, po by LC-MS/MS analysis", "format": "ADME, organism-based", "settings": "in vivo", "how_it_was_run": "as §1"}, "Staphylococcus aureus [3]": {"test_system": "Staphylococcus aureus", "experiment": "Synergistic antibacterial activity against Staphylococcus aureus ATCC 29213 assessed as fractional inhibitory concentration index at 0.02 ug/ml incubated up to 24 hrs in presence of vancomycin by checkerboard analysis", "format": "functional", "settings": "dose 0.02 µg/ml", "how_it_was_run": "(§2)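 Checkerboard microdilution in cation-adjusted MHB, done per CLSI. The compound and partner antibiotic were dissolved in DMSO. The antibiotic was serially diluted across the plate and the compound was twofold serially diluted into the wells to make the combinations. Each well received 0.1 ml of inoculum, a 0.5 McFarland suspension (1.5 × 10^8 CFU ml−1) diluted 1:100 in MHB. Plates were incubated 24 h at 37 °C, then read with Alamar blue (0.04%). FIC index was calculated.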"}, "Staphylococcus aureus [4]": {"test_system": "Staphylococcus aureus", "experiment": "Induction of resistance development in Staphylococcus aureus ATCC 29213 assessed as fold increase in MIC at 0.5 MIC measured after 20 passages relative to control", "format": "functional", "how_it_was_run": "(§3)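 Bacteria were serially passaged for 20 days after exposure to a sublethal drug concentration. MIC was determined at each passage. Vancomycin and norfloxacin were run as control agents.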"}, "Staphylococcus aureus [5]": {"test_system": "Staphylococcus aureus", "experiment": "Bactericidal activity against Staphylococcus aureus ATCC 29213 assessed as reduction in bacterial count at 2 to 4 times MIC incubated for 2 to 24 hrs by time-kill assay relative to control", "format": "functional", "parameters": "scale not given: the % may be the effect or the level left", "settings": "time 2-24 hrs"}, "Staphylococcus aureus [6]": {"test_system": "Staphylococcus aureus", "experiment": "Induction of resistance development in Staphylococcus aureus ATCC 29213 at 0.5 MIC measured after […]", "format": "functional, organism-based", "settings": "0.5 M", "how_it_was_run": "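Bacteria serially passaged under sublethal drug exposure over 20 days, with MIC redetermined at each passage; vancomycin and norfloxacin as controls.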"}, "Staphylococcus aureus [7]": {"test_system": "Staphylococcus aureus", "experiment": "Antibacterial activity against methicillin-resistant Staphylococcus aureus ATCC 15187 incubated for 24 hrs by Alamar blue staining based microdilution method", "format": "functional"}, "[8]": {"experiment": "Volume of distribution in male Balb/c mouse at 1 mg/kg, iv by LC-MS/MS analysis", "format": "ADME, organism-based", "settings": "in vivo", "how_it_was_run": "as §1"}, "Staphylococcus aureus [9]": {"test_system": "Staphylococcus aureus", "experiment": "Synergistic bactericidal activity against methicillin-resistant Staphylococcus aureus ATCC 15187 assessed as reduction in bacterial count at 0.075 ug/ml measured after 24 hrs in presence of rifampicin by time-kill assay", "format": "functional, organism-based", "settings": "dose 0.075 µg/ml"}, "Staphylococcus aureus [10]": {"test_system": "Staphylococcus aureus", "experiment": "Synergistic bactericidal activity against Staphylococcus aureus ATCC 29213 assessed as reduction in bacterial count at 0.02 ug/ml incubated up to 8 hrs in presence of vancomycin by time-kill assay", "format": "functional", "settings": "dose 0.02 µg/ml", "how_it_was_run": "(§4)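 Time-kill with compound combined with vancomycin at synergistic concentrations (from checkerboard FIC) against S. aureus; CFU followed up to 8 h and at 24 h.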"}, "[11]": {"experiment": "Drug metabolism in mouse liver microsomes", "format": "ADME, Microsome", "settings": "read-out: Drug metabolism"}, "Staphylococcus aureus [12]": {"test_system": "Staphylococcus aureus", "experiment": "Bactericidal activity against methicillin-resistant Staphylococcus aureus ATCC 15187 assessed as reduction in bacterial count at 4 times MIC measured for 2 hrs by time-kill assay", "format": "functional, organism-based"}, "Staphylococcus aureus [13]": {"test_system": "Staphylococcus aureus", "experiment": "Inhibition of biofilm formation of Staphylococcus aureus ATCC 29213 incubated for 27 hrs by absorbance based method", "format": "functional, organism-based"}, "Staphylococcus aureus [14]": {"test_system": "Staphylococcus aureus", "experiment": "Synergistic bactericidal activity against Staphylococcus aureus ATCC 29213 assessed as reduction in bacterial count at 0.02 ug/ml measured after 24 hrs in presence of vancomycin by time-kill assay", "format": "functional, organism-based", "settings": "dose 0.02 µg/ml", "how_it_was_run": "as §4"}, "Staphylococcus aureus [15]": {"test_system": "Staphylococcus aureus", "experiment": "Induction of membrane permeabilization in Staphylococcus aureus ATCC 29213 at 1 to 8 times MIC measured after 80 mins by PI staining based analysis relative to control", "format": "functional", "settings": "1.333 h", "how_it_was_run": "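PI permeabilization of S. aureus at 1×, 2×, 4×, 8× MIC followed over time up to 80 min; vancomycin 4× and 8× MIC as drug control; untreated blank; percentage permeabilization.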"}, "Escherichia coli": {"test_system": "Escherichia coli", "experiment": "Antibacterial activity against Escherichia coli ATCC 25922 incubated for 24 hrs by Alamar blue staining based microdilution method", "format": "functional"}, "[16]": {"experiment": "Solubility of compound in water", "format": "physicochemical"}, "[17]": {"experiment": "Volume of distribution in male Balb/c mouse at 30 mg/kg, po by LC-MS/MS analysis", "format": "ADME, organism-based", "settings": "in vivo", "how_it_was_run": "as §1"}, "Staphylococcus aureus [18]": {"test_system": "Staphylococcus aureus", "experiment": "Disruption of cell membrane integrity in Staphylococcus aureus ATCC 29213 assessed as red fluorescence at 1 to 2 times MIC incubated for 2.5 hrs by DAPI/PI staining based fluorescence microscopy", "format": "functional, organism-based", "how_it_was_run": "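S. aureus treated at 1× and 2× MIC, stained with DAPI (all cells) and PI (damaged membranes), imaged by fluorescence microscopy; vancomycin 2× MIC positive control; untreated blank.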"}, "Staphylococcus aureus [19]": {"test_system": "Staphylococcus aureus", "experiment": "Induction of resistance development in methicillin-resistant Staphylococcus aureus ATCC 15187 assessed as fold increase in MIC at 0.5 MIC measured after 20 passages relative to control", "format": "functional", "how_it_was_run": "as §3"}, "[20]": {"experiment": "AUC (0 to infinity) in male Balb/c mouse at 1 mg/kg, iv by LC-MS/MS analysis", "format": "ADME, organism-based", "settings": "in vivo", "how_it_was_run": "as §1"}, "RAW264.7": {"test_system": "RAW264.7", "experiment": "Cytotoxicity against mouse RAW264.7 cells up to 200 ug/ml incubated for 48 to 72 hrs by absorbance based assay", "format": "toxicity, cell-based", "settings": "time 48-72 hrs, dose < 200 µg/ml", "how_it_was_run": "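MTT read-out: macrophage cells plated at 1 × 10^4 cells per well in DMEM with 10% FBS, 37 °C, 5% CO2; treatment 48 h and 72 h; 2.5 mg ml−1 MTT 3 h, formazan dissolved in DMSO, OD 570 nm; doxorubicin 10 μM control.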"}, "Staphylococcus aureus [21]": {"test_system": "Staphylococcus aureus", "experiment": "Induction of membrane permeabilization in methicillin-resistant Staphylococcus aureus ATCC 15187 at 1 to 8 times MIC measured after 80 mins by PI staining based analysis relative to control", "format": "functional", "settings": "1.333 h", "how_it_was_run": "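Propidium iodide uptake measured over time in bacteria exposed to 1×, 2×, 4× and 8× MIC, with vancomycin 4× and 8× MIC and a blank control; percentage membrane permeabilization read up to 80 min.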"}, "Staphylococcus aureus [22]": {"test_system": "Staphylococcus aureus", "experiment": "Antibacterial activity against Staphylococcus aureus SA-K2191 overexpressing MsrA by Alamar blue staining based analysis", "format": "functional"}, "Staphylococcus aureus [23]": {"test_system": "Staphylococcus aureus", "experiment": "Additive antibacterial activity against Staphylococcus aureus ATCC 29213 assessed as fractional inhibitory concentration index at 0.02 ug/ml incubated up to 24 hrs in presence of rifampicin by checkerboard analysis", "format": "functional", "settings": "dose 0.02 µg/ml", "how_it_was_run": "as §2"}, "Staphylococcus aureus [24]": {"test_system": "Staphylococcus aureus", "experiment": "Additive antibacterial activity against methicillin-resistant Staphylococcus aureus ATCC 15187 assessed as fractional inhibitory concentration index at 0.075 ug/ml incubated up to 24 hrs in presence of vancomycin by checkerboard analysis", "format": "functional", "settings": "dose 0.075 µg/ml", "how_it_was_run": "as §2"}, "Staphylococcus aureus [25]": {"test_system": "Staphylococcus aureus", "experiment": "Antibacterial activity against Staphylococcus aureus ATCC 29213 incubated for 24 hrs by Alamar blue staining based microdilution method", "format": "functional"}, "J774.A1": {"test_system": "J774.A1", "experiment": "Cytotoxicity against mouse J774.A1 cells up to 200 ug/ml incubated for 24 hrs by absorbance based assay"}},
  "note": "The source made the active and inactive calls. The calls are words filed in the database; no cut-off is given here.",
  "data": [
    {"smiles": "CCCc1nn(C)c2c(Nc3ccc(O)cc3)nc(-c3ccc([N+](=O)[O-])o3)nc12", "values": [
      {"measurement": "AUC(0-t)", "setting": "[1]", "result": 90.8, "unit": "ng·h/mL"},
      {"measurement": "CL/F", "setting": "[2]", "result": 159, "unit": "mL/min/kg"},
      {"measurement": "fractional inhibitory concentration index (FICI)", "setting": "Staphylococcus aureus [3]", "result": 0.5},
      {"measurement": "fold change (FC)", "setting": "Staphylococcus aureus [4]", "result": 200},
      {"measurement": "Activity", "setting": "Staphylococcus aureus [5]", "result": 99.9, "unit": "%"},
      {"measurement": "Activity", "setting": "Staphylococcus aureus [6]", "result": "inactive"},
      {"measurement": "MIC", "setting": "Staphylococcus aureus [7]", "result": 0.15, "unit": "µg/mL"},
      {"measurement": "Vd", "setting": "[8]", "result": 1.69, "unit": "L/kg"},
      {"measurement": "Activity", "setting": "Staphylococcus aureus [9]", "result": "Moderate_effect"},
      {"measurement": "Activity", "setting": "Staphylococcus aureus [10]", "result": ">10", "unit": "log10CFU"},
      {"measurement": "metabolised", "setting": "[11]", "result": 71, "unit": "%"},
      {"measurement": "Activity", "setting": "Staphylococcus aureus [12]", "result": "Active"},
      {"measurement": "inhibition", "setting": "Staphylococcus aureus [13]", "result": "Dose-dependent-effect"},
      {"measurement": "Activity", "setting": "Staphylococcus aureus [14]", "result": "inactive"},
      {"measurement": "Activity", "setting": "Staphylococcus aureus [15]", "result": 60, "unit": "%"},
      {"measurement": "MIC", "setting": "Escherichia coli", "result": "inactive"},
      {"measurement": "solubility", "setting": "[16]", "result": 1, "unit": "µg/mL"},
      {"measurement": "Vd", "setting": "[17]", "result": 4.75, "unit": "L/kg"},
      {"measurement": "Activity", "setting": "Staphylococcus aureus [18]", "result": "Active"},
      {"measurement": "fold change (FC)", "setting": "Staphylococcus aureus [19]", "result": 3200},
      {"measurement": "AUC(0-inf)", "setting": "[20]", "result": 94.8, "unit": "ng·h/mL"},
      {"measurement": "Activity", "setting": "RAW264.7", "result": "Non-toxic"},
      {"measurement": "Activity", "setting": "Staphylococcus aureus [21]", "result": 45, "unit": "%"},
      {"measurement": "MIC", "setting": "Staphylococcus aureus [22]", "result": 0.15, "unit": "µg/mL"},
      {"measurement": "fractional inhibitory concentration index (FICI)", "setting": "Staphylococcus aureus [23]", "result": 0.7},
      {"measurement": "fractional inhibitory concentration index (FICI)", "setting": "Staphylococcus aureus [24]", "result": 1},
      {"measurement": "MIC", "setting": "Staphylococcus aureus [25]", "result": 0.64, "unit": "µg/mL"},
      {"measurement": "Activity", "setting": "J774.A1", "result": "Non-toxic"}
    ]}
  ]
}
